In brackets after ≈: the same amount, converted by molar mass.
Legend:
[1] = test system: HUVECs tube formation; test: Endothelial cell tube formation assay; format: cell-based, human
Outline: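 HUVECs grown in ECM-2 were trypsinized and resuspended in basal medium with 0.1% BSA. 5 × 10^4 cells were seeded onto tube-formation matrix plates with test compound or suramin as positive control, for 4–6 h at 37°C, 5% CO2. After HBSS washes, tube junctions were counted at ×4 and expressed as percentage inhibition.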

[2] = test system: HepG2 cells; test: MTT cell proliferation inhibition, HepG2; format: cell-based; settings: Homo sapiens, HepG2, 72 h, read-out: IC50±SD
Outline: (§1)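 HepG2 (passage 4–7), HUVEC and WRL68 cells (1 × 10^4) were exposed to test compound for 72 h, with 1% DMSO as negative control. Then 20 µL MTT (5 mg/mL in PBS) was added for 5 h at 37°C, 5% CO2. Absorbance was read at 570 nm against 630 nm reference, and viability expressed as percent of untreated cells. Triplicates were run and the experiment repeated three times.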

[3] = test system: human umbilical vein endothelial cells (HUVEC); test: MTT cell proliferation inhibition, HUVEC; format: cell-based; settings: 72 h
Outline: as §1

[4] = test system: WRL68 cells; test: MTT cell proliferation inhibition, WRL68; format: cell-based; settings: Homo sapiens, WRL68, 72 h, read-out: IC50±SD
Outline: as §1

[5] = test system: HepG2 cells migration; test: Cell migration; format: cell-based, human; settings: HepG2, 6.25, 12.5, 25 μg/mL, up to 96 h; untreated closed after 96 h
Outline: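 Confluent HepG2 monolayers were scratched and exposed to 6.25, 12.5 or 25 µg/mL test compound, with images taken at 0, 12, 24, 30, 48, 54, 72, 78 and 96 h. Gap distances were measured by inverted microscopy (×20), using ten fields per treatment and at least 10 readings per field. Cell-free area gave percentage wound closure.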

[6] = test system: microvessel outgrowth from rat aortic rings; test: Ex vivo rat aortic ring assay; settings: 12.5 μg/mL, day 5, not significantly different from suramin
Outline: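 Thoracic aortas from 10–12-week male Sprague Dawley rats were rinsed in HBSS with 2.5 µg/mL amphotericin B, cleaned and cut into 1 mm rings. Rings were embedded in fibrinogen (3 mg/mL)/thrombin gel in serum-free M199 with aprotinin, then fed M199 with 20% HIFCS and additives at 37°C, 5% CO2. Test compound ran 1.56–12.5 µg/mL, suramin positive, 1% DMSO negative. Day-5 sprouting area was measured (×4) in three experiments, six replicates each, as mean ± SD.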

[7] = test system: VEGF, MMP-9 and NF-κB expression in HepG2 cells; test: Western blot analysis of VEGF, MMP-9 and NF-κB; format: cell-based, human; settings: 6.25 μg/mL, P < 0.05
[8] = test system: angiogenesis-related proteins of HepG2 cells; test: Human cytokine; format: cell-based; settings: HepG2, 6.25 μg/mL, cytokine array
Outline: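 HepG2 cells were exposed to 6.25 µg/mL test compound. Samples with a biotinylated detection-antibody cocktail were bound to a membrane antibody array of angiogenesis proteins carrying duplicate spots. Detection used streptavidin-HRP chemiluminescence on X-ray film with densitometry. Values are fold change versus untreated cultures.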

[9] = test system: chick chorioallantoic membrane neovascularization; test: Chorioallantoic membrane; format: in vivo, chicken; settings: 24 h, 6.25 and 12.5 μg/mL (Figure 3 legend)
Outline: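 On fertilized eggs incubated from day 5 at 37°C in constant humidity, 5 mL albumin was aspirated and the eggs laid horizontally to detach the CAM. Test compound in 1.2% agarose disks went onto the CAM through a shell window, with agarose-only disks as negative control. The window was taped and eggs incubated 24 h. Vessels were counted from dissecting-microscope photographs as mean count per CAM.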

[10] = Homo sapiens, HUVEC, read-out: inhibition of endothelial tube formation

IC50 [2] [mg/L] | SMILES | inhibition at 100 µg/mL [1, 10] [%] | IC50 ([3]; Homo sapiens, read-out: IC50±SD, HUVEC, MTT, 72 h) [mg/L] | IC50±SD ([3]; MTT) [mg/L] | effect on endothelial tube network ([1]; HUVECs, 3.125 μg/mL) | inhibition at 12.5 µg/mL [1, 10] [%] | IC50 [4] [mg/L] | scratch wound closure [5] | inhibition of neovascularization [6] | Matrix metalloproteinase-9 (MMP-9) expression [7] | NF-κB expression [7] | VEGF expression [7] | MMP expression [8] | VEGF expression [8] | angiogenin expression [8] | angiopoietin expression [8] | endostatin expression [8] | thrombospondin expression [8] | effect on CAM vasculature [9]
 | Cc1ccc(C(=O)Nc2ccc(S(=O)(=O)O)c3cc(S(=O)(=O)O)cc(S(=O)(=O)O)c23)cc1NC(=O)c1cccc(NC(=O)Nc2cccc(C(=O)Nc3cc(C(=O)Nc4ccc(S(=O)(=O)O)c5cc(S(=O)(=O)O)cc(S(=O)(=O)O)c45)ccc3C)c2)c1 [Suramin, reference compound] | 96 |  |  |  |  |  |  |  |  |  |  |  |  |  |  |  |  | 
6.2 ± 0.7 (≈ 28.4 µM) | C/C1=C\CC(C)(C)/C=C/C(=O)/C(C)=C/CC1 [ZER, zerumbone] |  | > 50 | 62.0 ± 1.3 (≈ 284 µM) | reduced the intensity of network structures and caused the formation of incomplete and broken tubules | 89 | 150 ± 0.4 (≈ 687 µM) | not scratch closure | almost complete inhibition | downregulation | downregulation | downregulation | inhibited expression | inhibited expression | inhibited expression | inhibited expression | increasing expression | increasing expression | vascular regression
